Test results published in ChEMBL document CHEMBL1629440, “Synthesis and pharmacological properties of novel hydrophilic 5-HT4 receptor antagonists” (Bioorg Med Chem, 2010).

What was measured:
[1] = target: Kappa-type opioid receptor (Homo sapiens, UniProt P41145); assay: Binding affinity to opioid receptor KOR
[2] = target: Muscarinic acetylcholine receptor M3 (Homo sapiens, UniProt P20309); assay: Binding affinity to muscarinic acetylcholine receptor M3
[3] = target: Alpha-1A adrenergic receptor (Homo sapiens, UniProt P35348); assay: Binding affinity to alpha1A adrenergic receptor
Alpha-1A adrenergic receptor, sequence (P35348 whole entry): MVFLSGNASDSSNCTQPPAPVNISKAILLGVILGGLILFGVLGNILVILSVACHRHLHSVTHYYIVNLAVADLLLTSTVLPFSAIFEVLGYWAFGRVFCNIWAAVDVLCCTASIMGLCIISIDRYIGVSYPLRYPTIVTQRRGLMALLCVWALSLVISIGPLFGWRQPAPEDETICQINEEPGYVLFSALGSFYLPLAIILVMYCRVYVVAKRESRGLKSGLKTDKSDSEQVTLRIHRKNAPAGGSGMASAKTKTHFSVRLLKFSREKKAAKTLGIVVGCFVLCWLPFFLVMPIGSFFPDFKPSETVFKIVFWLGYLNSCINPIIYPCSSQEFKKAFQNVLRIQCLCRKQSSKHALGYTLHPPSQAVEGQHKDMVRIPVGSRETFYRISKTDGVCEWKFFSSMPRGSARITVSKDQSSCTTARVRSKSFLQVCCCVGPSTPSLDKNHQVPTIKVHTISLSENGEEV

[4] = target: Muscarinic acetylcholine receptor M1 (Homo sapiens, UniProt P11229); assay: Binding affinity to muscarinic acetylcholine receptor M1
Muscarinic acetylcholine receptor M1, sequence (P11229 whole entry): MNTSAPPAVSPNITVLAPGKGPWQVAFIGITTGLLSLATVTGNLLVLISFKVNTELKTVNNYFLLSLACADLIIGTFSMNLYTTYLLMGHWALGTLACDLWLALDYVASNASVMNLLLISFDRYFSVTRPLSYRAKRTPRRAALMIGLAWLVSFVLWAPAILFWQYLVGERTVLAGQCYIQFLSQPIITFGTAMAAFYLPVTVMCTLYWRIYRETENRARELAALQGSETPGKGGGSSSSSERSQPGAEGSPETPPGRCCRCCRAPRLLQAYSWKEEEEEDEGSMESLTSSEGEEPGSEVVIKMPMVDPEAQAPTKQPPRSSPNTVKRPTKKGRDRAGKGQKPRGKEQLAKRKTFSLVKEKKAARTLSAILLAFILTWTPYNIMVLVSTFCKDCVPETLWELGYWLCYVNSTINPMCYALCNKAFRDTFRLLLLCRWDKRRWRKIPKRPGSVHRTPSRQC

[5] = target: Muscarinic acetylcholine receptor M4 (Homo sapiens, UniProt P08173); assay: Binding affinity to muscarinic acetylcholine receptor M4
[6] = target: Alpha-2A adrenergic receptor (Homo sapiens, UniProt P08913); assay: Binding affinity to alpha2A adrenergic receptor
D(3) dopamine receptor = D(3) dopamine receptor (Homo sapiens, UniProt P35462); assay: Binding affinity to dopamine receptor D3
[7] = Binding affinity to GABA receptor BDZ-site
[8] = target: Alpha-1D adrenergic receptor (Homo sapiens, UniProt P25100); assay: Binding affinity to Alpha-1D adrenergic receptor
[9] = target: 5-hydroxytryptamine receptor 2A (Homo sapiens, UniProt P28223); assay: Binding affinity to 5HT2A receptor
[10] = target: Alpha-2C adrenergic receptor (Homo sapiens, UniProt P18825); assay: Binding affinity to Alpha-2C adrenergic receptor
[11] = target: Sodium-dependent serotonin transporter (Homo sapiens, UniProt P31645); assay: Binding affinity to SERT
[12] = target: Beta-2 adrenergic receptor (Homo sapiens, UniProt P07550); assay: Binding affinity to beta2 adrenergic receptor
[13] = target: T1, 5-hydroxytryptamine receptor 4 (Homo sapiens, UniProt Q13639); assay: Antagonistic activity at human 5HT4 receptor expressed in HEK293 cells assessed as inhibition of 5-HT stimulated ADCY activity after 20 mins; assay type: functional, cell-based
T1 sequence (Q13639 whole entry): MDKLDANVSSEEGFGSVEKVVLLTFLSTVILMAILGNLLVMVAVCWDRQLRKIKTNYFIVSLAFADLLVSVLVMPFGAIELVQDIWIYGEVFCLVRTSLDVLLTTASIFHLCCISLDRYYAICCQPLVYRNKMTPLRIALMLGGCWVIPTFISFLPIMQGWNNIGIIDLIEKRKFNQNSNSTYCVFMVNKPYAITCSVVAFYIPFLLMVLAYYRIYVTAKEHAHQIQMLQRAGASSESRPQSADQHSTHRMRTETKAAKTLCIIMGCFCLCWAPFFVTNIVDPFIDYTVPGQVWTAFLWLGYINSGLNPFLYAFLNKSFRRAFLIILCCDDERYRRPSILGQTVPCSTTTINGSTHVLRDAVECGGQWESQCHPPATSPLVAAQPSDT
Method in brief: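 Membranes from HEK293 cells stably expressing human 5-HT4(b) at low level (400 fmol/mg). Adenylyl cyclase activity was stimulated by 1 µM 5-HT with 21 antagonist concentrations, 0.1 mM [α-32P]ATP, 4 mM MgCl2, 1 mM IBMX, GTP and ATP-regenerating system, 32 °C, 20 min. [32P]cAMP was isolated on Dowex/alumina columns. IC50 was fitted by non-linear regression and Kb calculated using 5-HT EC50.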

Histamine H2 receptor = Histamine H2 receptor (Homo sapiens, UniProt P25021); assay: Binding affinity to Histamine receptor H2
[14] = target: Delta-type opioid receptor (Homo sapiens, UniProt P41143); assay: Binding affinity to opioid receptor DOR
D(1A) dopamine receptor = D(1A) dopamine receptor (Homo sapiens, UniProt P21728); assay: Binding affinity to dopamine receptor D1
D(1A) dopamine receptor, sequence (P21728 whole entry): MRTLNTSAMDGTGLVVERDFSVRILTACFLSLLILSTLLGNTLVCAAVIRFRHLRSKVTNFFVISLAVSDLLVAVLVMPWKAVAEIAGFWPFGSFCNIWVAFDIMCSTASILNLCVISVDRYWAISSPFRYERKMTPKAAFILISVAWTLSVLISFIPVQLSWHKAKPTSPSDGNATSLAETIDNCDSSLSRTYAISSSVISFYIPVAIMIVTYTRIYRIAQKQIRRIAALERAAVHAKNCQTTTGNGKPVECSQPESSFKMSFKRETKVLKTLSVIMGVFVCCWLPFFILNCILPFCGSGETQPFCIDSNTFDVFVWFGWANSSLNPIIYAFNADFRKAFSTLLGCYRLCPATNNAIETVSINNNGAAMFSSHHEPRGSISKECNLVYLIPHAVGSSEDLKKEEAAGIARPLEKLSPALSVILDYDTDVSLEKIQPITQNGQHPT

D(2) dopamine receptor = D(2) dopamine receptor (Homo sapiens, UniProt P14416); assay: Binding affinity to dopamine receptor D2
[15] = target: Beta-1 adrenergic receptor (Homo sapiens, UniProt P08588); assay: Binding affinity to beta1 adrenergic receptor
Histamine H3 receptor = Histamine H3 receptor (Homo sapiens, UniProt Q9Y5N1); assay: Binding affinity to Histamine receptor H3
[16] = target: 5-hydroxytryptamine receptor 1B (Homo sapiens, UniProt P28222); assay: Binding affinity to 5HT1B receptor
[17] = target: 5-hydroxytryptamine receptor 3A (Homo sapiens, UniProt P46098); assay: Binding affinity to 5HT3 receptor
[18] = target: 5-hydroxytryptamine receptor 5A (Homo sapiens, UniProt P47898); assay: Binding affinity to 5HT5A receptor
Histamine H1 receptor = Histamine H1 receptor (Homo sapiens, UniProt P35367); assay: Binding affinity to Histamine receptor H1
Histamine H1 receptor, sequence (P35367 whole entry): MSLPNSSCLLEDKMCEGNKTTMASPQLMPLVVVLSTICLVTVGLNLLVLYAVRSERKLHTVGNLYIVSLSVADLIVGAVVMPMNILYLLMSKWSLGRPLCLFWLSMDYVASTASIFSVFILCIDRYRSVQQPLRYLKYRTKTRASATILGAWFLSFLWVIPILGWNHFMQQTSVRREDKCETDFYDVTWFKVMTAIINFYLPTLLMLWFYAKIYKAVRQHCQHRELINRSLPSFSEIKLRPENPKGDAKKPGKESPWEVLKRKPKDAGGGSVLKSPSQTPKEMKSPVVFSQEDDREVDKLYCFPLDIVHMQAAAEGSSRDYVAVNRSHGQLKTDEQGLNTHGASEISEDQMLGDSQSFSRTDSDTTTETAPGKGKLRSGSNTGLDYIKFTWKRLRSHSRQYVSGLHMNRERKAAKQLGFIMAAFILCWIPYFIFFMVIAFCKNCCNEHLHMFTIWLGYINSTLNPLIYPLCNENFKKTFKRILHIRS

[19] = Lipophilicity, log D of the compound in octanol buffer at pH 7.4; assay type: physicochemical
Method in brief: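 Distribution between octanol and aqueous buffer at pH 7.4. Both phases were diluted and ligand concentration in each measured by HPLC. Not determined where micelles formed.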

[20] = target: Muscarinic acetylcholine receptor M5 (Homo sapiens, UniProt P08912); assay: Binding affinity to muscarinic acetylcholine receptor M5
[21] = Binding affinity to GABA-A receptor muscimol site
[22] = target: 5-hydroxytryptamine receptor 2C (Homo sapiens, UniProt P28335); assay: Binding affinity to 5HT2C receptor
[23] = target: 5-hydroxytryptamine receptor 2B (Homo sapiens, UniProt P41595); assay: Binding affinity to 5HT2B receptor
[24] = target: Alpha-1B adrenergic receptor (Homo sapiens, UniProt P35368); assay: Binding affinity to Alpha-1B adrenergic receptor
Histamine H4 receptor = Histamine H4 receptor (Homo sapiens, UniProt Q9H3N8); assay: Binding affinity to Histamine receptor H4
[25] = target: Sodium-dependent dopamine transporter (Homo sapiens, UniProt Q01959); assay: Binding affinity to DAT
[26] = Binding affinity to opioid receptor Sigma2
[27] = target: T1, 5-hydroxytryptamine receptor 4; assay: Displacement of [3H]GR113808 from human 5HT4 receptor expressed in HEK293 cells by liquid scintillation counting; assay type: cell-based
Method in brief: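 Membranes from HEK293 line stably expressing human 5-HT4(b) at high level (5000 fmol/mg). Incubated with 0.3 nM [3H]GR113808 and 21 competitor concentrations in Tris-HCl pH 7.5, EDTA, EGTA, 2 mM MgCl2, ascorbate, 0.1% BSA, 100 µM GTP, room temperature 1 h. Filtered onto PEI-soaked filters, washed, scintillation counted. Ki derived from IC50 via Ki = IC50/(1+L/Kd).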

[28] = target: 5-hydroxytryptamine receptor 1A (Homo sapiens, UniProt P08908); assay: Binding affinity to 5HT1A receptor
[29] = target: 5-hydroxytryptamine receptor 1D (Homo sapiens, UniProt P28221); assay: Binding affinity to 5HT1D receptor
[30] = target: 5-hydroxytryptamine receptor 7 (Homo sapiens, UniProt P34969); assay: Binding affinity to 5HT7 receptor
[31] = target: Alpha-2B adrenergic receptor (Homo sapiens, UniProt P18089); assay: Binding affinity to alpha2B adrenergic receptor
Alpha-2B adrenergic receptor, sequence (P18089 whole entry): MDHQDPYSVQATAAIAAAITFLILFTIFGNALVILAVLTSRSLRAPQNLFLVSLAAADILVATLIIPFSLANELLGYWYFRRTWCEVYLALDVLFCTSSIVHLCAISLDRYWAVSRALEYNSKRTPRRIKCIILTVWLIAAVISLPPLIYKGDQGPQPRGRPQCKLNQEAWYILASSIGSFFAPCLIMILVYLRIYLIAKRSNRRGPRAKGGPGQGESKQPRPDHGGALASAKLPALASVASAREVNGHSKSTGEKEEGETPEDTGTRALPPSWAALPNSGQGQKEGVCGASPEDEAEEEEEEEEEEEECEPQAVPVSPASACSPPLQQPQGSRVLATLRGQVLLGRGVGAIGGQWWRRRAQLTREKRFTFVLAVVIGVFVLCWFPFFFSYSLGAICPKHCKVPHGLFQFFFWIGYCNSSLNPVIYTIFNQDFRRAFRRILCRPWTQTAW

[32] = target: 5-hydroxytryptamine receptor 1E (Homo sapiens, UniProt P28566); assay: Binding affinity to 5HT1E receptor
5-hydroxytryptamine receptor 1E, sequence (P28566 whole entry): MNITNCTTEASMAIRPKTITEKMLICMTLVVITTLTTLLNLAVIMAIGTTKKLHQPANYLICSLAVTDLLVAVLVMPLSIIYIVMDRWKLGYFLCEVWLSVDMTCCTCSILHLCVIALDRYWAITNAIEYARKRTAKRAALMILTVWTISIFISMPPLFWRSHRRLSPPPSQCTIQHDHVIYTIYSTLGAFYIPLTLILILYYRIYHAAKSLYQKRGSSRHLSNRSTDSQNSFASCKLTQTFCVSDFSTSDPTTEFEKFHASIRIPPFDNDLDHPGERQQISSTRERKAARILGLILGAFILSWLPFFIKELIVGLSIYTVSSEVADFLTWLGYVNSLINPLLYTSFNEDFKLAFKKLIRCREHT

[33] = target: Sigma non-opioid intracellular receptor 1 (Homo sapiens, UniProt Q99720); assay: Binding affinity to opioid receptor Sigma1
Sigma non-opioid intracellular receptor 1, sequence (Q99720 whole entry): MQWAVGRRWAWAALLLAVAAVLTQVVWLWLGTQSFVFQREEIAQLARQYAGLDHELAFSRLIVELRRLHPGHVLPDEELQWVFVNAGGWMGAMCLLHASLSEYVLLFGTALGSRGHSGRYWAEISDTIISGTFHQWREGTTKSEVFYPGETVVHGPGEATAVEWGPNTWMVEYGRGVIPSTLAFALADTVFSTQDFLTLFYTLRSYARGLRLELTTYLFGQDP

Mu-type opioid receptor = Mu-type opioid receptor (Homo sapiens, UniProt P35372); assay: Binding affinity to opioid receptor MOR
D(4) dopamine receptor = D(4) dopamine receptor (Homo sapiens, UniProt P21917); assay: Binding affinity to dopamine receptor D4
[34] = target: 5-hydroxytryptamine receptor 6 (Homo sapiens, UniProt P50406); assay: Binding affinity to 5HT6 receptor
5-hydroxytryptamine receptor 6, sequence (P50406 whole entry): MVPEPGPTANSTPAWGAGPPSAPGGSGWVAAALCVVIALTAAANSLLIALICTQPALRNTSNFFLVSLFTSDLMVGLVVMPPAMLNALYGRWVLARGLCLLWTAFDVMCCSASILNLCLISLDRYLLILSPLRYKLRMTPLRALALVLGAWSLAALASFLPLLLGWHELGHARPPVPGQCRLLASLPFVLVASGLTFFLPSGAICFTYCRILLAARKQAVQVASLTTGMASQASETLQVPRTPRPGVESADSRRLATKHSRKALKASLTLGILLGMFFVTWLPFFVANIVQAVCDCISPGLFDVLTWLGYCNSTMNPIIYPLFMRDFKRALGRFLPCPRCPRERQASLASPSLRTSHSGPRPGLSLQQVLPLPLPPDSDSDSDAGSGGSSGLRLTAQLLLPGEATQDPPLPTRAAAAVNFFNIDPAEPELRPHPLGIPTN

D(1B) dopamine receptor = D(1B) dopamine receptor (Homo sapiens, UniProt P21918); assay: Binding affinity to dopamine receptor D5
[35] = target: Muscarinic acetylcholine receptor M2 (Homo sapiens, UniProt P08172); assay: Binding affinity to muscarinic acetylcholine receptor M2
[36] = target: Beta-3 adrenergic receptor (Homo sapiens, UniProt P13945); assay: Binding affinity to beta3 adrenergic receptor

Muscarinic acetylcholine receptor M3, sequence (P20309 whole entry): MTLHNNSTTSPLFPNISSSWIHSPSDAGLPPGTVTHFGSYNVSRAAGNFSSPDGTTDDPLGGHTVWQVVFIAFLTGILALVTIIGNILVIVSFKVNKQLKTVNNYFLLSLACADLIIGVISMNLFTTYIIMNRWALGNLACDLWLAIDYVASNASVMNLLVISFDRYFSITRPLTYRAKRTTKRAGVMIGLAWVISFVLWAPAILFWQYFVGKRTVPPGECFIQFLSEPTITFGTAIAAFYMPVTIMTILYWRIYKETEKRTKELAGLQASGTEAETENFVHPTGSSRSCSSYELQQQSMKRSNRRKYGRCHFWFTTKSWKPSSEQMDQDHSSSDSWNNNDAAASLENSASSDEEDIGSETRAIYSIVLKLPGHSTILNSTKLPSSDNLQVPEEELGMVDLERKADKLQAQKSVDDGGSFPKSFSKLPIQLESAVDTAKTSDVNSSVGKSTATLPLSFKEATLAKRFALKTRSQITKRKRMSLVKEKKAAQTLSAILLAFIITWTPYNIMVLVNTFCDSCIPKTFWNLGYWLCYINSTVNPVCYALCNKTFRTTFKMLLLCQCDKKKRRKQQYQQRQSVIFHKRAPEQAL
Kappa-type opioid receptor, sequence (P41145 whole entry): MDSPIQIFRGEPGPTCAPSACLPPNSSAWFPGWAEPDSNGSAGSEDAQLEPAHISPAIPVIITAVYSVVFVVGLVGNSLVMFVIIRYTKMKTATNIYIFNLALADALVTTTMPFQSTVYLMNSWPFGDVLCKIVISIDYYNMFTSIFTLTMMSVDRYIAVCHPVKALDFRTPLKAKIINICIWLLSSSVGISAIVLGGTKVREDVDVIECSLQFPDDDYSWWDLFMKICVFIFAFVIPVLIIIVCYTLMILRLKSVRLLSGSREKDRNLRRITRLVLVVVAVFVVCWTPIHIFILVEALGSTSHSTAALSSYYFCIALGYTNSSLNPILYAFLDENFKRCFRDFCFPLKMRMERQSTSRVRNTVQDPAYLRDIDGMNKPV

## COC(=O)CCCCCN1CCC(CNC(=O)c2c3n(c4ccccc24)CCCO3)CC1
[1]
  Ki: > 10 µM
[2]
  Ki: > 10 µM
[3]
  Ki: > 10 µM
[4]
  Ki: > 10 µM
[5]
  Ki: > 10 µM
[6]
  Ki: > 10 µM
D(3) dopamine receptor
  Ki: > 10 µM
[7]
  pKi: < 5
[8]
  Ki: > 10 µM
[9]
  Ki: 6.31 µM
[10]
  Ki: > 10 µM
[11]
  Ki: > 10 µM
[12]
  Ki: > 10 µM
[13]
  pKb: 9.13
Histamine H2 receptor
  Ki: 3.16 µM
[14]
  Ki: > 10 µM
D(1A) dopamine receptor
  Ki: > 10 µM
D(2) dopamine receptor
  Ki: > 10 µM
[15]
  Ki: > 10 µM
Histamine H3 receptor
  Ki: > 10 µM
[16]
  Ki: > 10 µM
[17]
  Ki: 2.51 µM
[18]
  Ki: > 10 µM
Histamine H1 receptor
  Ki: 1.26 µM
[19]
  logD: 2.2
[20]
  Ki: > 10 µM
[21]
  pKi: < 5
[22]
  Ki: > 10 µM
[23]
  Ki: 0.316 µM
[24]
  Ki: > 10 µM
Histamine H4 receptor
  Ki: > 10 µM
[25]
  Ki: > 10 µM
[26]
  pKi: < 5
[27]
  Ki: 0.000107 µM
[28]
  Ki: > 10 µM
[29]
  Ki: 3.16 µM
[30]
  Ki: > 10 µM
[31]
  Ki: 1.26 µM
[32]
  Ki: > 10 µM
[33]
  Ki: 0.398 µM
Mu-type opioid receptor
  Ki: > 10 µM
D(4) dopamine receptor
  Ki: > 10 µM
[34]
  Ki: > 10 µM
D(1B) dopamine receptor
  Ki: > 10 µM
[35]
  Ki: 2.51 µM
[36]
  Ki: > 10 µM
